Experiment [1] is described as follows: Cytotoxicity against human CNS cancer cells after 48 hrs. Format: functional. As to conditions: Cancer cell lines. The gist of the method: (§1)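 NCI 60-cell panel, values averaged per subpanel. Compounds were dissolved in DMSO and first screened at a single 10⁻⁵ M dose. Active ones then went to five concentrations at ten-fold dilutions, top 10⁻⁴ M (10⁻³ M for some), with 48 h exposure.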

A short description of experiment [2]: Cytotoxicity against human prostate cancer cells after 48 hrs. As to conditions: Cancer cell lines; for CC50: read-out: LC50 (the source's name). Type of experiment: functional. The method, boiled down: as §1
The nature of experiment [3]: Cytotoxicity against human leukemia cells after 48 hrs. Format: functional. The following applies: Leukemia cell; for CC50: read-out: LC50 (the source's name).
A short description of experiment [4]: Cytotoxicity against human ovarian cancer cells after 48 hrs. As to conditions: Cancer cell lines; for CC50: read-out: LC50 (the source's name). Format: functional. The gist of the method: as §1
The nature of experiment [5]: Cytotoxicity against human NSCLC cells after 48 hrs. Type of experiment: functional. As to conditions: for CC50: read-out: LC50 (the source's name). The gist of the method:
as §1

Experiment [6] can be described thus: Cytotoxicity against human breast cancer cells after 48 hrs. As to conditions: Cancer cell lines. Format: functional. The method, boiled down: as §1
Experiment [7] in a line: Cytotoxicity against human colon cancer cells after 48 hrs. Type of experiment: functional. The following applies: Cancer cell lines. The gist of the method: as §1
Experiment [8] is described as follows: Inhibition of bovine brain tubulin assembly after 20 mins.
Experiment [9] in a line: Cytotoxicity against human renal cancer cells after 48 hrs. Type of experiment: functional. As to conditions: Cancer cell lines.
Experiment [10] is described as follows: Cytotoxicity against human melanoma cells after 48 hrs. Format: functional. As to conditions: Melanoma cell; for CC50: read-out: LC50 (the source's name).
For the next experiment, the system named is B1647. The experiment in a line: Cytotoxicity against human B1647 cells at 5 to 10 uM after 24 hrs by MTT assay. Format: functional, cell-based. The method, boiled down: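 B1647 human AML cells grown in IMDM with 5% human serum (37 °C, 5% CO2); 10⁶ cells per well in 1 mL exposed to 5 or 10 µM compound (DMSO) for 24 h. MTT 0.5 mg/mL added for 4 h at 37 °C, formazan dissolved overnight in 10% SDS/0.01 M HCl, A570 read. Four independent experiments.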

Molecules are shown by their SMILES. pIC50: −log10 of the molar value. Calls of active or inactive are those of the source. The calls are words filed in the database; no cut-off is given here.

With `COc1cc(/C=C2\C(=O)N(C)c3ccc(Cl)cc32)cc(OC)c1OC`, the concentration for 50% growth inhibition (GI50) amounted to 4.3 µM in experiment [1]; 3.2 µM in experiment [2]; 2.3 µM in experiment [3]; 5.9 µM in experiment [4]; 7.4 µM in experiment [5]; 3.7 µM in experiment [6]. Moreover, the 50% growth inhibitory concentration (GI50) came out at 4 µM in [7], 4.7 µM in experiment [9] and 5 µM in [10]. The LC50 in experiment [1] stood at 81.3 µM; in experiment [7] it was 67.6 µM; in [9] it was 85.1 µM. Moreover, the concentration for total growth inhibition (TGI) in experiment [1] was 24.5 µM; in experiment [2] it was 11.2 µM; in experiment [3], 14.4 µM; in experiment [4] it was 36.3 µM; in experiment [5], 28.2 µM; in [6], 17.4 µM. The same compound yielded a TGI in experiment [7] of 18.2 µM. Further, the CC50 in experiment [3] was found to be 67.6 µM; in experiment [4] it was 93.3 µM; in experiment [5], 85.1 µM; in experiment [10], 69.2 µM. Moreover, in experiment [8], the pIC50 is < 4.70.
As for `COc1ccc(OC)c2c1NC(=O)/C2=C\c1cc(OC)c(OC)c(OC)c1`, the 50% growth inhibitory concentration (GI50) was found to be 5.5 µM in [1]; 4.3 µM in [2]; 2.6 µM in experiment [3]; 4.6 µM in experiment [4]; 7.1 µM in experiment [5]; 2.2 µM in [6]. Further, the results for the GI50 in experiment [7], in experiment [9] and in experiment [10] were 4 µM, 4.5 µM and 5.2 µM, respectively. Also, the LC50 stood at 54.9 µM in experiment [1], 64.6 µM in [6], 41.7 µM in [7] and 54.9 µM in [9]. Besides, the TGI worked out at 20.4 µM in experiment [1]; 22.9 µM in experiment [2]; 14.1 µM in experiment [3]; 23.4 µM in experiment [4]; 25.1 µM in experiment [5]; 15.5 µM in experiment [7]. The concentration for total growth inhibition (TGI) in experiment [9] and in [10] was 18.6 µM each time. Further, the CC50 is 58.9 µM in [2]; 79.4 µM in [3]; 77.6 µM in [4]; 74.1 µM in experiment [5]; 44.7 µM in [10]. Moreover, the pIC50 in experiment [8] is < 4.70.
`COc1cc(/C=C2\C(=O)Nc3c(Cl)ccc(Cl)c32)cc(OC)c1OC`: the outcome in the experiment with B1647 was Active.
For `COc1cc(/C=C2\C(=O)Nc3cc(OC(F)(F)F)ccc32)cc(OC)c1OC`, the GI50 was found to be 2.6 µM in experiment [1]; 4.6 µM in [2]; 2.3 µM in experiment [3]; 2.9 µM in [4]; 2.9 µM in experiment [5]; 2.1 µM in experiment [6]. For the same compound, the GI50 in experiment [7] worked out at 2.8 µM; in experiment [9] it was 3.3 µM; in experiment [10] it was 2.6 µM. Further, the 50% lethal concentration (LC50) in experiment [1] amounted to 33.9 µM; in experiment [6] it was 60.3 µM; in experiment [7] it was 37.1 µM; in [9], 34.7 µM. Further, the total growth inhibition concentration (TGI) turned out to be 29.5 µM in experiment [2]; 27.5 µM in experiment [3]; 11.2 µM in experiment [4]; 14.1 µM in [5]; 10.2 µM in experiment [7]; 12.6 µM in experiment [9]. In addition, the total growth inhibition concentration (TGI) in experiment [10] was 10.7 µM. Also, the CC50 in [2] came to 83.2 µM; in [4], 49 µM; in experiment [5], 51.3 µM; in experiment [10], 44.7 µM. Also, the pIC50 in experiment [8] was < 4.70.
Take `COc1cc(/C=C2\C(=O)Nc3cc(Cl)ccc32)cc(OC)c1OC`: the GI50 in [1] amounted to 1.6 µM; in experiment [2] it was 1.5 µM; in [3], 0.5 µM; in experiment [4] it was 1.9 µM; in [5], 2 µM; in experiment [6], 0.8 µM. Also, the values for the GI50 in [7], in experiment [9] and in [10] were 0.8 µM, 1.6 µM and 1.9 µM, respectively. The LC50 was 18.6 µM in experiment [1], 31.6 µM in experiment [6], 22.9 µM in experiment [7] and 14.1 µM in [9]. The CC50 in experiment [2] is 17 µM; in [3], 56.2 µM; in experiment [4], 17.4 µM; in [5], 29.5 µM; in experiment [10], 19 µM. Besides, the pIC50 in experiment [8] was 4.82.
Take `COc1ccc2c(c1)/C(=C\c1cc(OC)c(OC)c(OC)c1)C(=O)N2C`: the concentration for 50% growth inhibition (GI50) was determined as 2.4 µM in experiment [1]; 2.6 µM in experiment [2]; 1.4 µM in experiment [3]; 3.5 µM in experiment [4]; 3.7 µM in experiment [5]; 2.7 µM in [6]. Also, the values for the GI50 in [7], in experiment [9] and in experiment [10] were 2.6 µM, 3.2 µM and 3.1 µM, respectively. The TGI in experiment [1] amounted to 14.1 µM; in experiment [4], 28.2 µM; in experiment [5], 46.8 µM; in experiment [7], 16.6 µM. Also, the CC50 in [3] turned out to be 87.1 µM; in [5], 83.2 µM; in experiment [10], 85.1 µM. The compound further had an LC50 in experiment [7] of 63.1 µM. Besides, the pIC50 in experiment [8] is < 4.70.
Take `COc1cc(/C=C2/C(=O)N(C)c3ccc(O)cc32)cc(OC)c1OC`: the GI50 in experiment [1] was determined as 4.3 µM; in experiment [2], 2.8 µM; in experiment [3], 2.2 µM; in [4], 5.5 µM; in experiment [5] it was 6.3 µM; in experiment [6] it was 3.2 µM. For the same compound, the results for the GI50 in [7], in [9] and in [10] were 4.3 µM, 5.7 µM and 4.9 µM, respectively. The LC50 in [1] amounted to 53.7 µM; in [6], 61.7 µM; in experiment [7], 47.9 µM; in [9] it was 70.8 µM. Besides, the CC50 in [2] was found to be 22.9 µM; in experiment [3], 81.3 µM; in experiment [4], 79.4 µM; in experiment [5] it was 77.6 µM; in [10] it was 43.6 µM. For the same compound, the TGI in experiment [4] is 26.3 µM; in experiment [5], 24.6 µM; in experiment [6], 15.1 µM; in [7] it was 18.2 µM; in experiment [9], 22.4 µM; in [10], 16.2 µM. For the same compound, the pIC50 in experiment [8] is < 4.70.
For the compound `COc1cc(/C=C2\C(=O)N(Cc3ccc(Cl)cc3)c3ccccc32)cc(OC)c1OC`, the GI50 in experiment [1] worked out at 3.4 µM; in experiment [2] it was 2.2 µM; in [3], 1.5 µM; in experiment [4], 3.4 µM; in experiment [5], 3.4 µM; in experiment [6], 2.4 µM. Further, the GI50 in [7] stood at 2.2 µM; in experiment [9], 2.5 µM; in experiment [10] it was 2.9 µM. Also, the LC50 in [1] is 46.8 µM; in experiment [6] it was 95.5 µM; in experiment [7] it was 14.4 µM; in experiment [9] it was 43.6 µM. The total growth inhibition concentration (TGI) in experiment [1] is 15.1 µM; in [4], 22.9 µM; in experiment [5], 14.4 µM; in experiment [6], 12.9 µM. The CC50 in [2] came to 33.1 µM; in experiment [3] it was 50.1 µM; in experiment [4], 51.3 µM; in experiment [5], 56.2 µM; in experiment [10], 26.9 µM. For the same compound, the outcome in the experiment with B1647 was Active. In addition, the pIC50 in experiment [8] was < 4.70.
Turning to `COc1ccc(CN2C(=O)/C(=C\c3cc(OC)c(OC)c(OC)c3)c3ccccc32)cc1`, the concentration for 50% growth inhibition (GI50) in experiment [1] was found to be 2.5 µM; in experiment [2] it was 2.7 µM; in experiment [3], 2.2 µM; in experiment [4], 2.6 µM; in experiment [5], 2 µM; in experiment [6], 2.3 µM. Moreover, the concentration for 50% growth inhibition (GI50) in experiment [7] was found to be 1.8 µM; in [9] it was 2 µM; in experiment [10], 1.7 µM. The LC50 in [1] amounted to 26.3 µM; in experiment [6] it was 93.3 µM; in [7], 8.3 µM; in [9], 45.7 µM. Besides, the concentration for total growth inhibition (TGI) stood at 10.5 µM in experiment [1]; 26.3 µM in experiment [2]; 27.5 µM in experiment [3]; 21.4 µM in experiment [4]; 17.4 µM in experiment [6]. Besides, the CC50 in experiment [4] came out at 67.6 µM; in [5], 38.9 µM; in [10], 19.5 µM. Further, the pIC50 in experiment [8] was < 4.70.
For the compound `CC[C@]1(O)C[C@H]2CN(CCc3c([nH]c4ccccc34)[C@@](C(=O)OC)(c3cc4c(cc3OC)N(C=O)[C@H]3[C@@](O)(C(=O)OC)[C@H](OC(C)=O)[C@]5(CC)C=CCN6CC[C@]43[C@@H]65)C2)C1` [VINCRISTINE], the CC50 in [2] was 316 µM; in [3], 631 µM; in [4], 316 µM.
Regarding `COc1ccc(CN2C(=O)/C(=C/c3cc(OC)c(OC)c(OC)c3)c3cc(OC)ccc32)cc1`, the 50% growth inhibitory concentration (GI50) came out at 2.2 µM in experiment [1]; 3.2 µM in experiment [2]; 2.7 µM in [3]; 2.4 µM in [4]; 2.3 µM in experiment [5]; 2.6 µM in [6]. For the same compound, the GI50 amounted to 1.9 µM in experiment [7], 2.4 µM in experiment [9] and 2.1 µM in experiment [10]. For the same compound, the LC50 amounted to 33.9 µM in [1], 79.4 µM in experiment [6], 7.9 µM in experiment [7] and 28.8 µM in experiment [9]. Further, the TGI turned out to be 14.1 µM in experiment [2], 27.5 µM in experiment [3], 11.2 µM in experiment [5] and 13.8 µM in [6]. The CC50 came out at 83.2 µM in experiment [2], 50.1 µM in experiment [4], 33.1 µM in [5] and 23.4 µM in experiment [10]. In addition, the pIC50 in experiment [8] is < 4.70.

Values taken from ChEMBL document CHEMBL2385029, “Cytotoxic activities of substituted 3-(3,4,5-trimethoxybenzylidene)-1,3-dihydroindol-2-ones and studies on their mechanisms of action” (Eur J Med Chem, 2013).
